KCNQ1 block = inhibitors of human KCNQ1 channel, primary screen, cell-based, thallium flux, high-throughput; Potassium voltage-gated channel subfamily KQT member 1 (Homo sapiens), P51787; CHO-K1 KCNQ1, FluxOR thallium flux fluorescence; hits give high values; B-score at 10 µM; 310,000 tested, 1.3% active;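 active = compounds whose thallium flux B-score, printed positive for inhibition, exceeds three library SD while starting fluorescence stays within three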;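 also: channel opened by potassium depolarization with thallium stimulus after 20 min compound exposure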
KCNK9 inh = KCNK9 potassium channel inhibitors, primary screen, HEK293 cells, thallium flux | Potassium channel subfamily K member 9 (Homo sapiens), Q9NPC2 | FluxOR thallium flux fluorescence; hits give low values | B-score at 10 µM | 310,000 tested, 1.2% active;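 active = ratio B-score over 3 SD below the library mean, with starting fluorescence within 5 SD of its mean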;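 also: negative B-score means less thallium flux so channel inhibition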
KCNQ1 act = potentiators or activators of KCNQ1 channel, primary screen, cell-based, thallium flux, high-throughput; CHO-K1 KCNQ1, thallium flux FluxOR fluorescence; hits give high values; B-score at 10 µM; 310,000 tested, 0.35% active;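 active = fluorescence ratio B-score, a plate-corrected score, at least three library SD, with initial intensity B-score within 5 SD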
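assay system = CHO-K1 cells stably expressing KCNQ1 | medium = assay buffer, equal DMSO in all wells | timing = 37 °C overnight plating, 90-min dark dye load, 20-min compound pretreatment | measured by = kinetic FluxOR thallium fluorescence, 10-s 1-Hz baseline, 110-s post-stimulus read | measure = fluorescence change relative to baseline, converted to B score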
KCNK3 inh = human KCNK3 channel inhibitors, primary screen, CHO cells, FluxOR thallium flux, B-score; Potassium channel subfamily K member 3 (Homo sapiens), O14649; FluxOR fluorescence; hits give low values; B-score at 10 µM; 340,000 tested, 0.84% active; AID 602410, 2012;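 active = B-score under library mean minus 4 SD, starting fluorescence ratio at most library mean plus 5 SD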;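 also: more negative B-score means stronger inhibition of thallium flux through KCNK3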
Kir21 inh = inhibitors of mouse Kir2.1 inward-rectifier potassium channel; Inward rectifier potassium channel 2 (Mus musculus), P35561; B-score at 10 µM; 310,000 tested, 0.85% active; HEK293-Kir2.1, FluxOR thallium flux fluorescence; hits give low values;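 active = fluorescence ratio B-score at or below minus 3 SD of library scores, with starting-brightness B-score within 2 SD, cut at about -4.2 in these data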;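 also: channel flux triggered by added potassium and thallium sulfate stimulus; B-score of peak minus minimum fluorescence over baseline after thallium stimulus; more negative B-score means stronger Kir2.1 block with less thallium influx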
hERG protect = hERG rescue from dofetilide block, primary screen, cell-based, CHO-hERG, FluxOR thallium flux, dofetilide IC70; dofetilide IC70 present; AID 1511, 2009; 310,000 tested, 0.51% active; activation (rescue from dofetilide block), less the hit threshold, % at 10 µM; Voltage-gated inwardly rectifying potassium channel KCNH2 (Homo sapiens), Q12809;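 active = activation above the mean of controls blocked by dofetilide plus 5 SD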;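 also: thallium influx through hERG after potassium depolarization seen as dye fluorescence rise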
Hits are given with their value; n = inactive; x = no result given. Only some compounds are listed: those with a hit (about 3.7% of all), similar ones and a draw of the others.

SMILES	KCNQ1 block	KCNK9 inh	KCNQ1 act	KCNK3 inh	Kir21 inh	hERG protect
Cc1noc(C)c1C(=O)N1CCCC(C(=O)c2ccc(Cl)cc2)C1 (centres undefined)	n	n	n	n	n	n
CNC(=O)/C(C#N)=C/c1cccc(Oc2ccccc2)c1	n	n	n	n	-5.1	n
COc1ccc(OC)c(S(=O)(=O)Nc2cc(OC)c(Cl)cc2OC)c1	n	n	n	n	-5.6	n
O=C1CN(C(=O)CCCc2c[nH]c3ccccc23)c2ccccc2N1	n	n	n	n	-5.7	n
CC(O)CNC1c2ccccc2CC1O (centres undefined)	x	x	x	n	x	x
CNC[C@@H](Cc1ccccc1)NC[C@@H](CC1CCCCC1)NCCCc1ccccc1	7	-8.06	n	n	-11	n
CC(/C=N/n1c(-c2ccc(C)cc2)n[nH]c1=S)=C\c1ccco1	n	n	10	n	n	n
Cc1ccc(C)c(S(=O)(=O)NCc2ccc(C(=O)N3CCCCC3C)cc2)c1 (centres undefined)	n	-6.8	n	n	n	n
Cn1c(CNc2nc(-c3ccccc3)cs2)nnc1SCC(=O)OC1CCCCC1	n	n	n	n	-5.4	n
Cc1onc(-c2ccccc2)c1C(=O)Nc1sc2c(c1C#N)CCC2	n	n	n	n	n	n
CCCN(CCC)c1nc2ccccc2nc1C(C#N)C(=O)OC(C)COC (centres undefined)	8	n	n	x	n	n
Cc1nc2cc(-c3cccc(F)c3)nn2c(C)c1CCC(=O)NC(C)CCc1ccco1 (centres undefined)	n	n	n	n	n	n
COc1ccc(-c2[nH]ncc2CN2CCCOc3c(cccc3OC)C2)c(OC)c1	n	n	n	n	n	n
O=C1OCC2=C1C(c1ccc(F)cc1)Sc1ccccc1N2 (centres undefined)	n	n	n	n	n	6.0
COc1cc(F)ccc1S(=O)(=O)n1c(C)nc2ccccc21	n	n	n	n	-6.5	n
COc1ccc(N=C2O/C(=C/c3sc(=S)n(CC4CCCO4)c3O)N=C2C#N)cc1 (centres undefined)	10	n	n	n	n	n
COc1cc(/C=C2\SC(=O)N(c3cccc(Cl)c3)C2=O)cc([N+](=O)[O-])c1O	x	x	x	n	x	x
O=C(Nc1cccc(-c2nc3ccccc3[nH]2)c1)c1ccco1	n	-6.9	n	n	n	n
CN(C)S(=O)(=O)N(CC(=O)N(Cc1ccccc1)Cc1ccccc1)c1ccccc1	n	n	n	n	n	n
CCOc1cc(C(=O)OCC(=O)NC(C)c2ccccc2)ccc1OCC(=O)N1CCOCC1 (centres undefined)	n	n	n	n	n	n
CC(C)C(=O)N1CCN(c2ccccc2NC(=O)c2ccc3c(c2)OCCO3)CC1	x	x	x	n	x	x
COc1ccc(C(=O)NNC(=S)NC(=O)c2cc(-c3ccccc3)nc3ccccc23)cc1	n	n	9	n	n	n
CSCCC(NC(=O)c1cccc(S(=O)(=O)N2CCN(C(C)=O)CC2)c1)c1nc2ccccc2[nH]1 (centres undefined)	x	x	x	n	x	x
COCCn1c(=NC(=O)c2ccc(S(=O)(=O)N3CCc4ccccc4C3)cc2)sc2cc(OC)ccc21	n	n	n	n	n	n
CCOC(=O)c1c(-c2ccccc2)csc1NC(=O)C(C)NCCCN1CCOCC1 (centres undefined)	n	n	n	n	n	n
SMILES	KCNQ1 block	KCNK9 inh	KCNQ1 act	KCNK3 inh	Kir21 inh	hERG protect
COc1ccc2c(c1)[nH]c1c(N3CCN(Cc4ccc5c(c4)OCO5)CC3)ncnc12	9	n	n	n	n	n
Cc1c(C(=O)Nc2cccc(N(C)S(C)(=O)=O)c2)cccc1[N+](=O)[O-]	n	n	n	n	n	n
CCOc1ccccc1NS(=O)(=O)c1c(C)[nH]c(C)c1C(=O)N1CCCCC1	n	n	n	n	n	n
CCNC(=S)N=Nc1c(O)n(Cc2ccc(Cl)cc2)c2ccccc12	n	n	18	n	n	n
OCCN1CCOCCOc2ccccc2OCCOCC1	n	n	n	n	n	n
CC1CCN(C(=S)NC(=O)c2cccc([N+](=O)[O-])c2)CC1	n	n	9	n	n	12.9
CCN(CCCNC(=O)c1[nH]c(C)c(C(C)=O)c1C)c1ccccc1	n	n	n	n	n	n
COc1ccc(NC(=S)Nc2ccccn2)c(OC)c1	n	n	n	n	n	5.2
CN(C(=O)CSc1ncnc2sc(-c3ccccc3)cc12)C1CCS(=O)(=O)C1 (centres undefined)	n	n	77	n	n	49
COc1cccc(C2(O)CCN(C(=O)C3CCC3)CC2)c1	n	n	n	n	n	4.8
CCCC(=O)OCCNc1cc(Sc2nccn2C)c2nonc2c1[N+](=O)[O-]	n	n	n	n	-6.26	n
COc1ccc(CC(=O)Nc2cccc(-c3csc(C)n3)c2)cc1	n	n	n	n	n	n
COCCn1c(=S)[nH]c2sc3c(c2c1=O)CCC(C)C3 (centres undefined)	n	n	60	n	n	27.3
COc1ccccc1OCC(=O)n1cc(C(=O)c2cc(Cl)cc(Cl)c2O)cn1	n	n	n	n	n	n
O=C(Nc1ccccc1Cl)Oc1ccc(-c2ccccc2)cc1	n	n	n	n	n	n
COc1ccccc1OCCSc1nc2ccccc2n1CCO	n	n	n	n	-4.3	n
O=C(NCCN1CCOCC1)c1ccc(/C=C2\Sc3ccccc3N(Cc3ccccc3F)C2=O)cc1	11	n	n	n	n	n
CCCCCCCCc1nc(SCC(C)=O)n[nH]1	n	n	n	n	n	n
O=C(Nc1ccc(C(=O)OC[C@@H]2CCCN3CCCC[C@H]23)cc1)c1cccc(Br)c1	n	n	n	n	n	n
COn1c(=O)c(-c2ccccc2)[n+]([O-])c2ccccc21	n	n	n	n	n	n
O=C(c1ccc(Cl)cc1)N1CCN=C1c1ccccc1	n	n	n	n	-4.5	n
O=S(=O)(c1ccc(S(=O)(=O)N(Cc2ccccc2)Cc2ccco2)cc1)N1CCCC1	n	n	n	n	n	n
O=C(NCCc1c[nH]c2ccccc12)c1ccc(Br)o1	x	x	x	n	x	x

Bioassay records from PubChem BioAssay.
